This is an account of results in ChEMBL document CHEMBL1131088 (J Med Chem, 1998).

The target of test [1] is Dihydroorotate dehydrogenase (quinone), mitochondrial (Homo sapiens, UniProt Q02127). In words: In vitro inhibitory activity against human dihydroorotate dehydrogenase (DHODH).
Test [2] is filed under the species Mus musculus. Briefly: In vitro inhibitory activity against murine antibody response to T-cell independent B-cell antigen TNP-LPS (type I). It counts as functional. The procedure, abridged: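 C57Bl/6 nu/nu and C57Bl/6 spleen cells, 2 × 10⁵/well in duplicate, IMDM-ATL + 10% FCS with serial drug dilutions and optimal TNP-LPS, 4 days at 37 °C. Pooled supernatants went to ELISA on BSA-DNP plates, developed with biotin anti-mouse IgM, streptavidin-alkaline phosphatase and pNPP, read at 405/490 nm. % inhibition was taken relative to unstimulated (low) and stimulated (high) controls.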

In a further test the test system is Jurkat. In words: In vitro inhibitory activity against Jurkat cell proliferation. It counts as functional, cell-based. To be noted: Homo sapiens. In outline:
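Human Jurkat T cells kept in FCS-supplemented RPMI; 5 × 10⁴ cells/well cultured 2 days in 200 μL RPMI with test compound. Proliferation read as [³H]thymidine incorporation at the end of culture.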

The species named for test [3] is Mus musculus. In words: In vitro inhibitory activity against mouse mixed lymphocyte reaction (MLR). It counts as functional. The procedure, abridged: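 Equal numbers of C57Bl/6 (H-2^b) and CBA/2 (H-2^k) spleen cells mixed; 4 × 10⁵ cells/well with serial dilutions (DMSO/water) in 200 μL complete RPMI, 4 days, 37 °C, 5% CO₂. Proliferation by [³H]thymidine incorporation.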

Structures are written as SMILES. Where only a bound is given, the exact number is not on record here.

Broadly, the IC50 is the concentration needed to halve the response being measured.

Sequence of Dihydroorotate dehydrogenase (quinone), mitochondrial (Q02127 whole entry): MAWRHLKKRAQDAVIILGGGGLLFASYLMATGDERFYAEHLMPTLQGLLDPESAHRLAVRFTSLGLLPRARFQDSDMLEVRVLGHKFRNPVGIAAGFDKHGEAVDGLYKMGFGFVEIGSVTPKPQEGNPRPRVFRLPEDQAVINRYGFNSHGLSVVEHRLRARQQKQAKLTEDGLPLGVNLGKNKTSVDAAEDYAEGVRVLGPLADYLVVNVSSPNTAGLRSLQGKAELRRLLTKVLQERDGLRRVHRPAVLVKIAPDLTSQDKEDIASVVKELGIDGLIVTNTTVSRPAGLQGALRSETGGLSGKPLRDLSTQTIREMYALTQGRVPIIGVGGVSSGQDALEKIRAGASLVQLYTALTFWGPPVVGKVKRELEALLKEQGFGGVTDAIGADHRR

Regarding `N#Cc1c(-c2cccs2)n[nH]c1Nc1ccc(C(F)(F)F)cc1`, the IC50 (in test [1]; in the test filed under Mus musculus [2]) was over 50 µM each time.

Take `Cc1n[nH]c(Nc2ccc(OC(F)(F)F)cc2)c1C#N`: the half-maximal inhibitory concentration (IC50) in test [1] stood at 0.5 µM; in the test with Jurkat it was 16.1 µM; in the test filed under Mus musculus [3], 0.45 µM; in the test listed under Mus musculus [2], 20 µM.

Turning to `CCOC(=O)c1c(C)n[nH]c1Nc1ccc(C(F)(F)F)cc1`, the IC50 is over 50 µM in test [1] and 23.8 µM in the test filed under Mus musculus [2].

Regarding `Cc1n[nH]c(Nc2ccc(C(F)(F)F)cc2)c1C`, the concentration for half-maximal inhibition (IC50) in test [1] was 22.5 µM; in the test on Jurkat, 43 µM; in the test filed under Mus musculus [3] it was 18.7 µM; in the test filed under Mus musculus [2], 14.6 µM.

Consider `Cc1n[nH]c(Nc2ccc(N)cc2)c1C#N`, for which the concentration for half-maximal inhibition (IC50) (in test [1]; in the test filed under Mus musculus [2]) was over 50 µM throughout.

For the molecule `Cc1nn(C)c(Nc2ccc(C(F)(F)F)cc2)c1C#N`, the IC50 in test [1] is over 50 µM; with Jurkat, 47.2 µM; in the test listed under Mus musculus [3], 16.1 µM; in the test filed under Mus musculus [2] it was 23.1 µM.

Turning to `CC(C)c1n[nH]c(Nc2ccc(C(F)(F)F)cc2)c1C#N`, the IC50 in test [1] is 4 µM; with Jurkat, over 50 µM; in the test filed under Mus musculus [3], 3.1 µM; in the test filed under Mus musculus [2] it was 4.7 µM.

Take `Cc1n[nH]c(Nc2ccc(F)cc2)c1C#N`: the IC50 was 19.4 µM in test [1], over 50 µM with Jurkat, 7.4 µM in the test filed under Mus musculus [3] and 9.2 µM in the test listed under Mus musculus [2].

Consider `Cc1n[nH]c(Nc2ccc(C(F)(F)F)cc2)c1CO`, for which the IC50 in test [1] is 2.7 µM; in the test listed under Mus musculus [2] it was 21.3 µM.

Consider `FC(F)(F)c1ccc(Nc2[nH]nc3c2CCCC3)cc1`, for which the IC50 in test [1] stood at 6.2 µM; in the test with Jurkat, 31.2 µM; in the test filed under Mus musculus [3] it was 3.4 µM; in the test listed under Mus musculus [2] it was 13.8 µM.

As for `N#Cc1c(C2CCCC2)n[nH]c1Nc1ccc(C(F)(F)F)cc1`, the half-maximal inhibitory concentration (IC50) in test [1] is over 50 µM; in the test on Jurkat, 31.8 µM; in the test filed under Mus musculus [3] it was 2.9 µM; in the test filed under Mus musculus [2], 22.4 µM.

As for `Cc1oncc1C(=O)Nc1ccc(C(F)(F)F)cc1` [LEFLUNOMIDE], the half-maximal inhibitory concentration (IC50) was 41.4 µM in the test on Jurkat, 7.4 µM in the test filed under Mus musculus [3] and 5.1 µM in the test filed under Mus musculus [2].

For the molecule `C/C=C/C[C@@H](C)[C@@H](O)[C@H]1C(=O)N[C@@H](CC)C(=O)N(C)CC(=O)N(C)[C@@H](CC(C)C)C(=O)N[C@@H](C(C)C)C(=O)N(C)[C@@H](CC(C)C)C(=O)N[C@@H](C)C(=O)N[C@H](C)C(=O)N(C)[C@@H](CC(C)C)C(=O)N(C)[C@@H](CC(C)C)C(=O)N(C)[C@@H](C(C)C)C(=O)N1C` [CYCLOSPORINE], the IC50 in the test on Jurkat is over 10 µM.

Turning to `N#Cc1c(-c2ccco2)n[nH]c1Nc1ccc(C(F)(F)F)cc1`, the IC50 (in test [1]; in the test filed under Mus musculus [2]) was over 50 µM each time.

On to `Cc1n[nH]c(Nc2c(F)cc(F)cc2F)c1C#N`, for which the half-maximal inhibitory concentration (IC50) stood at 22.4 µM in test [1] and 35 µM in the test filed under Mus musculus [2].

`Cc1n[nH]c(Nc2ccc(C(C)(C)C)cc2)c1C#N`: the IC50 in test [1] came out at 3.6 µM; in the test with Jurkat, 12.3 µM; in the test filed under Mus musculus [3], 7.6 µM; in the test filed under Mus musculus [2] it was 30.6 µM.

Take `Cc1n[nH]c(NCc2ccc(C(F)(F)F)cc2)c1C#N`: the IC50 in test [1] is over 50 µM; in the test with Jurkat it was over 50 µM; in the test filed under Mus musculus [3], 40.5 µM; in the test filed under Mus musculus [2] it was 17.1 µM.

With `Cc1n[nH]c(N(C)c2ccc(C(F)(F)F)cc2)c1C#N`, the 50% inhibitory concentration (IC50) in test [1] is over 50 µM; in the test with Jurkat, over 50 µM; in the test listed under Mus musculus [3], 23.6 µM; in the test filed under Mus musculus [2], 19.1 µM.

For the molecule `N#Cc1c(-c2ccccc2)n[nH]c1Nc1ccc(C(F)(F)F)cc1`, the figures for the IC50 (in test [1]; in the test listed under Mus musculus [2]) were over 50 µM and 32 µM, respectively.

Turning to `O=C1CCCc2n[nH]c(Nc3ccc(C(F)(F)F)cc3)c21`, the IC50 is 6.5 µM in test [1], 17.7 µM in the test on Jurkat, 8.6 µM in the test filed under Mus musculus [3] and 16.7 µM in the test filed under Mus musculus [2].

As for `N#Cc1c(Nc2ccc(C(F)(F)F)cc2)n[nH]c1O`, the concentration for half-maximal inhibition (IC50) (in test [1]; in the test filed under Mus musculus [2]) was over 50 µM throughout.

Consider `N#Cc1c(Nc2ccc(C(F)(F)F)cc2)n[nH]c1N`, for which the IC50 in test [1] is over 50 µM; in the test with Jurkat, over 50 µM; in the test filed under Mus musculus [3] it was 3.7 µM; in the test filed under Mus musculus [2], 14.7 µM.

For the molecule `Cc1n[nH]c(Nc2ccccc2)c1C#N`, the IC50 (in test [1]; in the test on Jurkat; in the test listed under Mus musculus [3]; in the test filed under Mus musculus [2]) was over 50 µM in each case.

Consider `CC(C)(C)c1[nH]nc(Nc2ccc(C(F)(F)F)cc2)c1C#N`, for which the IC50 was over 50 µM in test [1], over 50 µM in the test on Jurkat, 5.3 µM in the test listed under Mus musculus [3] and 5.8 µM in the test listed under Mus musculus [2].

`N#Cc1c(-c2cccnc2)n[nH]c1Nc1ccc(C(F)(F)F)cc1`: the IC50 was over 50 µM in test [1] and 27 µM in the test listed under Mus musculus [2].

On to `Cc1n[nH]c(Nc2ccc(C(F)(F)F)c(Br)c2)c1C#N`, for which the results for the IC50 (in test [1]; in the test listed under Mus musculus [2]) were over 50 µM and 20.9 µM, respectively.

For `Cc1n[nH]c(Nc2cc(C(F)(F)F)cc(C(F)(F)F)c2)c1C#N`, the IC50 in test [1] is over 50 µM; with Jurkat it was 16.2 µM; in the test filed under Mus musculus [3] it was 6.7 µM; in the test filed under Mus musculus [2], 28 µM.

For the molecule `Cc1n[nH]c(Nc2ccccc2C(F)(F)F)c1C#N`, the IC50 (in test [1]; in the test filed under Mus musculus [2]) was over 50 µM in each case.

On to `Cc1n[nH]c(Nc2ccc(C(F)(F)F)cc2)c1C#N`, for which the half-maximal inhibitory concentration (IC50) in test [1] was 2.6 µM; in the test with Jurkat, over 50 µM; in the test listed under Mus musculus [3], 2.1 µM; in the test filed under Mus musculus [2] it was 5.3 µM.

As for `Cc1n[nH]c(Nc2ccc(C(F)(F)F)cc2)c1-c1ccccc1`, the half-maximal inhibitory concentration (IC50) in test [1] was over 50 µM; in the test filed under Mus musculus [2], 29.4 µM.

For `C/C(=N\N)c1c(C)n[nH]c1Nc1ccc(C(F)(F)F)cc1`, the IC50 is over 50 µM in test [1], 41 µM with Jurkat, 20.3 µM in the test filed under Mus musculus [3] and 17.4 µM in the test filed under Mus musculus [2].

With `Cc1n[nH]c(Nc2ccc(C#N)cc2)c1C#N`, the IC50 in test [1] is 3.2 µM; in the test on Jurkat, over 50 µM; in the test listed under Mus musculus [3], 6 µM; in the test filed under Mus musculus [2], 11.6 µM.

Regarding `Cc1ccc(Nc2[nH]nc(C)c2C#N)cc1`, the results for the IC50 (in test [1]; in the test listed under Mus musculus [2]) were 12.1 µM and over 50 µM, respectively.

Turning to `Cc1cc(Nc2ccc(C(F)(F)F)cc2)[nH]n1`, the IC50 in test [1] is 16.5 µM; in the test with Jurkat it was over 50 µM; in the test listed under Mus musculus [3] it was 16.5 µM; in the test listed under Mus musculus [2], 26.5 µM.

As to `CCNc1[nH]nc(Nc2ccc(C(F)(F)F)cc2)c1C#N`, the IC50 is over 50 µM in test [1], 38.7 µM in the test on Jurkat, 7.5 µM in the test listed under Mus musculus [3] and 16.9 µM in the test listed under Mus musculus [2].

On to `N#Cc1c(-c2ccncc2)n[nH]c1Nc1ccc(C(F)(F)F)cc1`, for which the IC50 in test [1] was over 50 µM; in the test with Jurkat, 10.8 µM; in the test filed under Mus musculus [3] it was 3.6 µM; in the test listed under Mus musculus [2], 13.6 µM.

As to `Cc1n[nH]c(Nc2ccc([N+](=O)[O-])cc2)c1C#N`, the concentration for half-maximal inhibition (IC50) in test [1] is 9 µM; in the test on Jurkat, over 50 µM; in the test listed under Mus musculus [3] it was 4.3 µM; in the test listed under Mus musculus [2], 6.5 µM.

On to `Cc1n[nH]c(Nc2cccc(C(F)(F)F)c2)c1C#N`, for which the IC50 (in test [1]; in the test listed under Mus musculus [2]) was over 50 µM in each case.
